# In article PMC8569251 (European journal of pharmaceutical sciences : official …, 2020):
# Columns and labels:
# E. coli = experiment: Antimicrobial activity; format: cell-based; settings: 24 h incubation; MIC100
# Summary of the method: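 E. coli from LB medium, inoculated into LB broth at 10⁵ CFU/mL in 96-well plates with test compound at 1–400 µg/mL. Concentrations re-tested in 1 µg/mL (low MIC) or 5 µg/mL (high MIC) steps. MIC is the lowest concentration giving 100% growth inhibition. Triplicate. Colistin positive control; compound-free culture negative control.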
# [1] = tested on: methicillin-resistant Staphylococcus aureus (MRSA) LAC300; experiment: Antimicrobial activity; format: cell-based; settings: 24 h, read-out: MIC, Bacteria S. aureus
# [2] = tested on: C. albicans hyphae (biofilm); experiment: Inhibition of Candida biofilm; format: cell-based, C. albicans SC5314
# C. albicans yeast = experiment: Antimicrobial activity; format: cell-based, C. albicans SC5314
# [3] = experimental activities, −log MIC50, QSAR training set
compound,measurement,setting,value
Colistin [reference compound],"MIC, Bacteria E. coli",E. coli,5 mg/L
CN[C@H](CC(C)C)C(=O)N[C@H]1C(=O)N[C@@H](CC(N)=O)C(=O)N[C@H]2C(=O)N[C@H]3C(=O)N[C@H](C(=O)N[C@H](C(=O)O)c4cc(O)cc(O)c4-c4cc3ccc4O)[C@H](O)c3ccc(c(Cl)c3)Oc3cc2cc(c3O[C@@H]2O[C@H](CO)[C@@H](O)[C@H](O)[C@H]2O[C@H]2C[C@](C)(N)[C@H](O)[C@H](C)O2)Oc2ccc(cc2Cl)[C@H]1O [Vancomycin],MIC,[1],3 mg/L
Triton X-100,erythrocyte hemolysis (positive control),human erythrocytes,100%
COc1cc(C=C2SC(=S)NC2=O)ccc1OCc1cccc(C(F)(F)F)c1 [SR7],hyphae inhibition,[2]; 10 μg/mL,90%
same,"MIC, C. albicans Hyphae","[2]; 24 h incubation, 100% inhibition of biofilm (hyphal) formation (MIC100)",10 ± 3 mg/L
same,pMIC50 Hyphae,[2]; [3],4.764 M/L
same,"MIC, C. albicans Yeast","C. albicans yeast; 24 h incubation, lowest concentration inhibiting 100% of growth (MIC100)",125 ± 10 mg/L
same,pMIC50 Yeast,C. albicans yeast; [3],3.579 M/L
same,"MIC, Bacteria E. coli",E. coli,100 ± 5 mg/L
"CC(=O)N1CCN(c2ccc(OCC3COC(Cn4ccnc4)(c4ccc(Cl)cc4Cl)O3)cc2)CC1 (stereo not shown) [Ketoconazole, reference compound]",MIC,"C. albicans yeast; 24 h, read-out: MIC, C. albicans Yeast",3 mg/L
